Columns and labels:
[1] = test system: NCI-H460; assay: Growth inhibition of human H460 cells after 48 hrs by sulforhodamine B assay; format: functional; settings: NCI-H460, 48 h
How it was run: (§1)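 Grown in RPMI 1640 with L-glutamine plus 5% fetal bovine serum at 37 C, 5% CO2. Seeded at 5000 cells/well and allowed to attach 24 h. Pure compounds were added from DMSO as serial dilutions in medium over 66.7-0.01 μg/mL final. Cells were TCA-fixed and SRB-stained at 0 and 48 h, with absorbance read at 490 nm. GI50 was taken against vehicle-only and time-0 readings.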

[2] = Growth inhibition of chinese hamster CHOK1 cells after 48 hrs by sulforhodamine B assay; format: cell-based, Cricetulus griseus; settings: CHO-K1 cells
How it was run: (§2)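 Cultured in MEM with Earle's salts, L-glutamine, nonessential amino acids and sodium pyruvate at 37 C, 5% CO2. Plated at 5000 cells/well with 24 h attachment. Pure compounds were given as serial dilutions from DMSO in medium over 66.7-0.01 μg/mL final. SRB protein staining after TCA fixation at 0 and 48 h, read at 490 nm. GI50 came from comparison with vehicle-only and time-0 values.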

[3] = test system: SF-268; assay: Growth inhibition of human SF268 cells after 48 hrs by sulforhodamine B assay; format: functional; settings: SF-268, 48 h; how it was run: as §1
[4] = test system: MCF7; assay: Growth inhibition of human MCF7 cells after 48 hrs by sulforhodamine B assay; format: functional; settings: MCF7, 48 h; how it was run: as §1
[5] = test system: HT-29; assay: Growth inhibition of human HT-29 cells after 48 hrs by sulforhodamine B assay; format: functional; settings: HT-29, 48 h; how it was run: as §2

Compound	GI50 [1] [µM]	GI50 at 48 h [2] [µM]	GI50 [3] [µM]	GI50 [4] [µM]	GI50 [5] [µM]
CC(=O)O[C@H]1CC(C)(C)C(=C=C/C(C)=C/C=C/C(C)=C/C=C/C=C(C)/C=C/C=C(\C)C(=O)C[C@@]23O[C@]2(C)C[C@@H](O)CC3(C)C)[C@](C)(O)C1	14	12	12	8	17
C=CC(C)(C)c1ccc(O)c(CC=C(C)C)c1	37	29	39	27	57
C=CC(C)(C)C1=CC(=O)C(CC=C(C)C)=CC1=O	41	17	17	26	37
CC(C)=CCC1(CC=C(C)C)C[C@@H](O)C=CC1=O [COMOSONE A]	19	17	13	14	19
CC(C)=CCc1cc(O)cc(/C=C\C(C)(C)O)c1O [COMOSUSOL A]	55	57	55	52	53
C=CC(C)(C)c1cc(O)c(/C=C\C(C)(C)O)cc1O [COMOSUSOL B]	6	6	5	6	6
C=CC(C)(C)c1cc(O)c(CC=C(C)C)cc1O [COMOSUSOL C]	29	27	35	25	43
C=CC(C)(C)c1cc(O)c(C(O)C(O)C(C)(C)O)cc1O (stereo not given) [COMOSUSOL D]	54	63	59	46	51
OC[C@@H](O)[C@H](O)[C@H](O)[C@@H](O)CO [GALACTITOL]	> 220	> 220	> 220	> 220	> 220

— ChEMBL document CHEMBL1772959, “Comosusols A-D and comosone A: cytotoxic compounds from the brown alga Sporochnus comosus” (J Nat Prod, 2011)
